Sampled rows, rich in hits. Any-hit rate of the full collection: about 2.3%.
HNF4A DNA FP – change in binding of human HNF4A to DNA, primary screen, biochemical, fluorescence polarization, FITC-DNA | Hepatocyte nuclear factor 4-alpha (Homo sapiens), P41235 | 1 h | activity change, % at 10 µM | 360,000 tested, 0.3% active | AID 1224865, 2016; in the data active = activity change above about 30%, passing the limit was not always enough
Target sequence (P41235 whole entry, looked up): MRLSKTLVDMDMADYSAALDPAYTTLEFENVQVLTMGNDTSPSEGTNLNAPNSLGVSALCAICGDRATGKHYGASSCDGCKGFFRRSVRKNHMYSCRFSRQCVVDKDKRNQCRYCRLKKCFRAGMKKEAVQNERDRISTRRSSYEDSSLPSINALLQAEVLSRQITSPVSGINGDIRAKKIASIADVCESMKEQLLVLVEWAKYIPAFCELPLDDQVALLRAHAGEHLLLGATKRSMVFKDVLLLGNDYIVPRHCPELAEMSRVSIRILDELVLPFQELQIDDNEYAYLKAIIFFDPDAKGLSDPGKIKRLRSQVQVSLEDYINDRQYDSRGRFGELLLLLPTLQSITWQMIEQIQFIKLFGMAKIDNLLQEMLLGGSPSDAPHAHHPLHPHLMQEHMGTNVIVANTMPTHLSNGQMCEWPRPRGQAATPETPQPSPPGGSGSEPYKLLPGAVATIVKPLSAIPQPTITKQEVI
Myeloid diff 2 – induction of myeloid progenitor differentiation, primary screen, cell-based, flow cytometry, MLPCN library; ER-HoxA9 myeloid progenitors, lysozyme-GFP differentiation; calls only at 10 µM; 360,000 tested, 1% active; AID 624256, 2012;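 active = normalized GFP-positive differentiation at or above the plate's own cutoff, the solvent-only control mean plus 3 SD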;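 note: cells exposed to compound for four days before flow analysis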
CSN deneddyl inh – inhibitors of CSN-mediated cullin deneddylation, primary screen, biochemical, fluorescence polarization, uHTS; 360,000 tested, 0.38% active; inhibition, % at 12.5 µM; AID 651999, 2013; COP9 signalosome complex subunit 5 (Homo sapiens), Q92905; Purified CSN, SCF-Nedd8-OG deneddylation;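 active = pattern-corrected inhibition above about 35%, with an unprinted fluorescence ratio check between 0.5 and 1.5, limit read from the data, passing the limit was not always enough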;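 note: 0% = enzyme with substrate and 100% = substrate without enzyme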
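Assay system: Purified human Csn5 enzyme expressed in HEK293T cells | Amount: Enzyme 0.24 nM | Measured by: Fluorescence polarization readout | Medium: Tris/NaCl/DTT buffer, pH 7.5 | Compound dosing: One concentration, 12.5 µM, 0.25% DMSO | Times: 90 min incubation of compound, enzyme and substrate at room temperature | Control set: no-enzyme wells high, enzyme-with-substrate wells low | Read-out: % inhibition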
TPT1 inh – Candida albicans TPT1 enzyme inhibitors, primary screen, biochemical, fluorescence polarization; 300,000 tested, 0.81% active; recombinant caTPT1, FP RNA substrate dephosphorylation; inhibition, % at 5 µM; AID 1962, 2009; tRNA 2'-phosphotransferase TPT1 (Candida albicans SC5314);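 active = inhibition above the mean of all tested compounds plus 3 SD, set per screening campaign, cut at about 24% in these data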;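 note: plate controls were DMSO alone for no effect and ferristatin control at 100 nM for full effect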
Rpn11 block – Rpn11 (PSMD14) deubiquitinase inhibitors, primary screen, biochemical, fluorescence polarization, uHTS | AID 588493, 2011 | inhibition, % at 20 µM | 26S proteasome non-ATPase regulatory subunit 14 (Homo sapiens), O00487 | 360,000 tested, 0.59% active | human 26S proteasome, Ub4-pepOG fluorescence polarization; 20S core pre-blocked with epoxomicin;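 active = inhibition at 20 µM, scaled to each plate's controls, above about 33%, limit read from the data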
Myeloid diff CP1 – inducers of myeloid progenitor differentiation, confirmation, cell-based, GFP/Mac1 flow cytometry, cherry pick 01; shares compounds with Myeloid diff 2; ER-HoxA9 myeloid progenitors, GFP/Mac1 double-positive flow; calls only; 2,300 tested, 2% active;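 active = share of green or green-and-red cells above 9 and 9% in run 1 or 4 and 3% in run 2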
GFP autofluor – compound fluorescence in myeloid differentiation counter-screen; shares compounds with Myeloid diff 2; ER-HoxA9 myeloid progenitors, no estrogen, GFP autofluorescence flow cytometry; vehicle wells 0%, positive control 100%; fluorescence response, % (no concentration beside the values); 2,300 tested, 7.4% active; AID 651707;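 active = over 5% cells positive for green fluorescent reporter, or over 2% positive for both it and APC stain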;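 note: range taken on the double positive population between DMSO and positive control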
The depositor's hits bear a star; i = inactive; ? = inconclusive; / = no result given; + = active, no number.

SMILES	HNF4A DNA FP	Myeloid diff 2	CSN deneddyl inh	TPT1 inh	Rpn11 block	Myeloid diff CP1	GFP autofluor
Cc1cccc(NC(=S)NCC23C=CC(O2)C2C(=O)N(c4ccc(Cl)cc4)C(=O)C23)c1 (stereo not drawn)	1	+	-1	1	-5	i	1
CC(C)CC(NC(N)=O)C(=O)OCC(=O)N(Cc1ccccc1)Cc1ccccc1 (stereo not drawn)	-4	i	-2	3	-9	/	/
CC(C)(C)OC(=O)NCCc1nnc(SCc2ccccc2Cl)o1	-4	i	5	0	-1	i	0
Cc1ccc(CC(CC(=O)O)C(=O)NC2CCCCC2)cc1 (stereo not drawn)	-3	+	1	0	3	i	0
Cc1ccc(Nc2nc(-c3c(C)nc4ccccn34)cs2)cc1	3	/	-9	-1	-20	/	/
N#Cc1ccccc1OCC(=O)NC(=O)NCc1ccco1	-2	i	2	-1	-11	/	/
Cc1ccc(S(=O)(=O)N2[C@H](CC(=O)c3cccc4ccccc34)OC[C@@H]2C)cc1	2	i	-3	/	/	/	/
COc1cc(OC)c(OC)cc1/C=N/NC(=O)c1ccc(CSc2nc(C)cc(C)n2)cc1	8	+	2	1	2	i	0
COc1ccccc1CN1C(=O)C2CC=CCC2C1=O (stereo not drawn)	-3	i	1	-2	-6	i	1
N/C(=N\OC(=O)Oc1ccccc1)c1ccc([N+](=O)[O-])cc1	-4	i	5	1	-9	/	/
Cc1ccc(C(=O)/C=C/c2ccc(-c3ccccc3[N+](=O)[O-])o2)cc1	-8	/	-1	4	0	i	0
COc1nc(C)ccc1-c1noc(-c2ccccn2)n1	1	i	-2	0	-3	i	0
CCN1CCN(Cc2c3ccccc3cc3ccccc23)CC1	-5	i	1	0	-9	/	/
CC(C)Nc1nc(NCCN2CCCC2)c2sc(-c3ccccc3)cc2n1	1	+	6	/	1	i	0
CN(C)C(=O)c1cccc(-c2cnc3c(NC=O)cc(-c4ccccc4F)cn23)c1	-1	i	-4	/	-1	/	/
COc1cc2[nH]c(=O)n(CCCC(=O)N3CC=C(c4ccccc4)CC3)c(=O)c2cc1OC	5	+	-8	0	-6	i	0
CN(C)CCN(C(=O)c1ccccc1Cl)c1nc2c(Cl)cccc2s1	1	+	-5	-3	-5	i	1
COC(=O)c1ccc(NC(=O)C2CCN(C(=O)c3cc(OC)c(OC)c(OC)c3)CC2)cc1	2	i	4	2	0	/	/
COc1ccc(-c2nc(CN3CCC(C(=O)N4CCc5ccccc54)CC3)c(C)o2)cc1OC	2	i	1	-4	5	i	1
Cc1ccc2c(c1)-c1c(cnn1CC(=O)Nc1ccccc1N1CCN(C)CC1)CO2	2	i	3	-3	2	i	0
Cc1cc(CNC[C@H]2O[C@@H](n3cnc4c(N)ncnc43)[C@H](O)[C@@H]2O)no1	-1	i	-5	/	-2	/	/
Cc1cccc(C)c1-n1cccc1/C=C1/C(=N)N2C(=NC1=O)SN=C2S(C)(=O)=O	-2	i	5	1	16	/	/
CC1=Nc2cc(C(=O)NCC3CCCO3)ccc2Sc2ccc(Br)cc21 (stereo not drawn)	2	i	4	0	3	i	1
Cc1cc(C)c2nc(SCC(=O)Nc3ccccc3N3CCOCC3)c(C#N)cc2c1	5	+	1	0	10	i	0
CC(C)C(=O)Nc1cccc(NC(=O)CCN2C(=O)c3ccccc3S2(=O)=O)c1	0	i	1	1	-4	i	0
SMILES	HNF4A DNA FP	Myeloid diff 2	CSN deneddyl inh	TPT1 inh	Rpn11 block	Myeloid diff CP1	GFP autofluor
O=C(NC1CCCC1)C1c2ccccc2OCC(=O)N1C1CC1 (stereo not drawn)	5	i	-2	/	/	/	/
COc1ccc(Cl)cc1CC1(C)C(=O)Nc2ccc(-c3ccccc3OC)cc21 (stereo not drawn)	0	+	4	/	0	i	0
CSc1nc(Oc2ccc3ccccc3c2)c2sccc2n1	0	+	1	-2	-1	i	0
Cc1cc(C)nc(N/N=C/C2=C(N3CCOCC3)C(=C\c3ccc(Cl)cc3)/CC2)n1	6	i	12	13	23	/	/
Cc1ccc(NC(=O)C2(C)CCN2C(=O)Cc2ccccc2Cl)cc1C (stereo not drawn)	-1	i	-2	/	0	/	/
CC(C)(C)OC(=O)N[C@H](C(=O)OC(C)(C)C)c1ccc2ccccc2c1	4	+	7	/	-3	i	1
O=C(N/N=C/c1cccnc1)c1ccc(NC(=O)c2ccc(Cl)cc2)cc1	17	i	6	-2	6	/	/
COc1ccccc1CN(C(=O)Cc1cccs1)C(C(=O)NC1CCCC1)c1ccncc1 (stereo not drawn)	1	i	-1	9	-6	i	0
COc1ccc(Cn2c(=N)c(C(=O)NCC3CCCO3)cc3c(=O)n4ccccc4nc32)cc1 (stereo not drawn)	4	i	10	2	17	i	0
COc1ccc(NC(=O)C(=O)NCC2CCCN2S(=O)(=O)c2cc(C)ccc2C)cc1 (stereo not drawn)	2	?	0	-3	3	/	/
Cc1nc(CCNC(=O)CC2C(=O)NCCN2CC(C)C)nc2c1CCC2 (stereo not drawn)	0	i	-1	-6	-7	/	/
CCC(=O)NC(=S)Nc1ccc(NC(=O)c2ccccc2[N+](=O)[O-])cc1	6	i	-22	4	-6	i	1
O=C(Nc1ccc2c(c1)OCO2)c1cc(-c2ccc(O)cc2)on1	1	i	-5	2	-10	/	/
CCc1nc(N)nc(N)c1-c1ccc(N(C)Cc2ccccc2)c([N+](=O)[O-])c1	-7	/	-3	/	4	/	/
COc1cc(C(=O)NCC(c2ccco2)N2CCCC2)ccc1OCc1ccc(Cl)cc1Cl (stereo not drawn)	1	+	-5	/	4	i	4
CC(C)CC(=O)N1CCN(Cc2ccc3ccccc3c2)CC1	0	i	6	-3	4	/	/
C[n+]1ccccc1/C=C/c1ccc2ncccc2c1	-2	+	0	/	-5	+	0

Screening data from PubChem BioAssay.
